Data: ChEMBL document CHEMBL1139351, “Synthesis and biological evaluation of vinca alkaloids and phomopsin hybrids” (J Med Chem, 2009)
Active and inactive are the calls of the source. No cut-off for these calls is given here.

Assays:
[1] = Inhibition of tubulin polymerization assessed as ratio of IC50 for compound to IC50 for vinblastin by UV spectrophotometry
Procedure, shortened: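 Microtubular protein purified from mammalian brain. Drug added from ethanol at several concentrations to free tubulin at 0 °C, then shifted to 37 °C. Assembly followed as OD at 350 nm for 1 min. Maximum assembly rate compared with a drug-free sample, giving IC50. Ratio taken against a vinblastine IC50 measured the same day on the same tubulin preparation.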

[2] = test system: KB; assay: Cytotoxicity against human KB cells after 72 hrs; assay type: functional, cell-based
Procedure, shortened: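 KB human cells; growth followed for 72 h of drug exposure; IC50 taken as the concentration giving 50% growth inhibition.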

[3] = Inhibition of tubulin polymerisation by UV spectrophotometry
Procedure, shortened: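 Microtubular protein purified from mammalian brain. Drug in ethanol at several concentrations added to free tubulin at 0 °C, then shifted to 37 °C. Assembly followed as optical density at 350 nm for 1 min. Maximum assembly rate compared with a no-drug sample. IC50 derived from several concentrations and compared with vinblastine run the same day on the same tubulin preparation.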

[4] = target: Tubulin beta-5 chain (Homo sapiens) (UniProt P07437); assay: Inhibition of beta tubulin nucleotide site assessed as inhibition of displacement of cold GDP by [alpha32P]GTP at 20 uM by rapid filtration technique; parameters: scale not given: the % may be the effect or the level left
Sequence of Tubulin beta-5 chain (Homo sapiens) (P07437 whole entry): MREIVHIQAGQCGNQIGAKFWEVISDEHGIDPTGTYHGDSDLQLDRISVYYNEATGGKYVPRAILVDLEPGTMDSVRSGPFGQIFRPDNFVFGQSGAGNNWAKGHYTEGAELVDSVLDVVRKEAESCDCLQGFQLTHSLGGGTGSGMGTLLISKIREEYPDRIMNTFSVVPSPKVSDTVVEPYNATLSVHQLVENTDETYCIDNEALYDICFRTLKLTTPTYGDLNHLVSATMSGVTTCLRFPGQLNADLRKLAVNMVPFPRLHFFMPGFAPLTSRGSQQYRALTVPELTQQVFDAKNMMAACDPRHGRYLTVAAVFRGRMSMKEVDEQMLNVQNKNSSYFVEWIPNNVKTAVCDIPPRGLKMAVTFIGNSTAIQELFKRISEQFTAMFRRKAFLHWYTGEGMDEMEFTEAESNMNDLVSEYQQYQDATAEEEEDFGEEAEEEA

[5] = target: Tubulin beta-5 chain (Homo sapiens) (UniProt P07437); assay: Inhibition of beta tubulin nucleotide site assessed as inhibition of displacement of cold GDP by [alpha32P]GTP at 40 uM by rapid filtration technique
[6] = target: Tubulin beta-5 chain (Homo sapiens) (UniProt P07437); assay: Inhibition of beta tubulin nucleotide site assessed as displacement of cold GDP by [alpha32P]GTP at 100 uM by rapid filtration technique; parameters: scale not given: the % may be the effect or the level left
[7] = target: Tubulin beta-5 chain (Homo sapiens) (UniProt P07437); assay: Inhibition of beta tubulin nucleotide site assessed as inhibition of displacement of cold GDP by [alpha32P]GTP by rapid filtration technique relative to phomopsin A

Row | SMILES | Ratio IC50 [1] | IC50 ([2]; Homo sapiens, KB, 72 h) | further results
1 | C=C(C)[C@@H]1NC(=O)[C@@H](NC)[C@@H](O)c2cc(Cl)c(O)c(c2)O[C@](C)(CC)[C@@H](C(=O)N2CC=C[C@H]2C(=O)N/C(C(=O)N/C(=C/C(=O)O)C(=O)O)=C(\C)CC)NC1=O [PHOMOPSIN A] |  |  | IC50 [3]: 560 nM; Activity [4]: Active
2 | CCC1=C[C@@H]2CN(C1)Cc1c([nH]c3ccccc13)[C@@](C(=O)OC)(c1cc3c(cc1OC)N(C)[C@H]1[C@@](O)(C(=O)OC)[C@H](OC(C)=O)[C@]4(CC)C=CCN5CC[C@]31[C@@H]54)C2 (stereo in doubt; 4) [VINORELBINE] |  |  | IC50 ([2]; kb): 1 nM
3 | CCC1=C[C@@H]2C[C@](C(=O)OC)(c3cc4c(cc3OC)N(C)[C@H]3[C@@](O)(C(=O)OC)[C@H](OC(C)=O)[C@]5(CC)C=CCN6CC[C@]43[C@@H]65)c3[nH]c4ccccc4c3C[N+](CC(=O)N3CCC[C@H]3C(=O)OC)(C1)C2 | 2 | 100 nM | 
4 | CC[C@]1(O)C[C@@H]2CN(CCc3c([nH]c4ccccc34)[C@@](C(=O)OC)(c3cc4c(cc3OC)N(C)[C@H]3[C@@](O)(C(=O)OC)[C@H](OC(C)=O)[C@]5(CC)C=CCN6CC[C@]43[C@@H]65)C2)C1 [VINBLASTINE] | 1 | 1 nM | IC50 [3]: 2100 nM; Activity [4]: 25%
5 | CCC1=C[C@@H]2CN(C1)Cc1c([nH]c3ccccc13)[C@@](C(=O)OC)(c1cc3c(cc1OC)N(C)[C@H]1[C@@](O)(C(=O)OC)[C@H](OC(C)=O)[C@]4(CC)C=CCN5CC[C@]31[C@@H]54)C2 (stereo in doubt; 3) [VINORELBINE] |  |  | IC50 ([2]; kb): 40 nM
6 | CCC1=C[C@@H]2C[C@](C(=O)OC)(c3cc4c(cc3OC)N(C)[C@H]3[C@@](O)(C(=O)OC)[C@H](OC(C)=O)[C@]5(CC)C=CCN6CC[C@]43[C@@H]65)c3[nH]c4ccccc4c3C[N+](CC(=O)N3CCC[C@H]3C(=O)N[C@H](C(=O)N[C@@H](CC(=O)OCc3ccccc3)C(=O)OCc3ccccc3)[C@@H](C)CC)(C1)C2 | 1.8 | 1300 nM | 
7 | CC[C@H](C)[C@H](NC(=O)[C@@H]1CCCN1C(=O)[C@H]1NC(=O)[C@H](C(C)C)NC(=O)[C@@H](NC)[C@@H](O)c2cc(Cl)c(O)c(c2)O[C@]1(C)CC)C(=O)NC(CC(=O)O)C(=O)O (mixture of isomers) |  |  | IC50 [3]: 400 nM
8 | CCC1=C[C@@H]2C[C@](C(=O)OC)(c3cc4c(cc3OC)N(C)[C@H]3[C@@](O)(C(=O)OC)[C@H](OC(C)=O)[C@]5(CC)C=CCN6CC[C@]43[C@@H]65)c3[nH]c4ccccc4c3CC[N+](CC(=O)N3CCC[C@H]3C(=O)N[C@H](C(=O)N[C@@H](CC(=O)OCc3ccccc3)C(=O)OCc3ccccc3)[C@@H](C)CC)(C1)C2 | 1.3 | 700 nM | Activity [4]: inactive; Activity [5]: inactive; Activity [6]: 55%; Activity [7]: inactive

Now from value to compound, other results behind:

Row | Ratio IC50 [1] | SMILES | IC50 ([2]; Homo sapiens, KB, 72 h) | further results
9 | 9.4 | CCC1=C[C@@H]2C[C@](C(=O)OC)(c3cc4c(cc3OC)N(C)[C@H]3[C@@](O)(C(=O)OC)[C@H](OC(C)=O)[C@]5(CC)C=CCN6CC[C@]43[C@@H]65)c3[nH]c4ccccc4c3C[N+](CC(=O)N3CCC[C@H]3C(=O)N[C@H](C(=O)OCc3ccccc3)[C@@H](C)CC)(C1)C2 | 50 nM | 
10 | 2 | CCC1=C[C@@H]2C[C@](C(=O)OC)(c3cc4c(cc3OC)N(C)[C@H]3[C@@](O)(C(=O)OC)[C@H](OC(C)=O)[C@]5(CC)C=CCN6CC[C@]43[C@@H]65)c3[nH]c4ccccc4c3CC[N+](CC(=O)N3CCC[C@H]3C(=O)N[C@H](C(=O)N[C@@H](CC(=O)O)C(=O)O)[C@@H](C)CC)(C1)C2 | 100 nM | 
11 | 1.4 | CCC1=C[C@@H]2C[C@](C(=O)OC)(c3cc4c(cc3OC)N(C)[C@H]3[C@@](O)(C(=O)OC)[C@H](OC(C)=O)[C@]5(CC)C=CCN6CC[C@]43[C@@H]65)c3[nH]c4ccccc4c3CC[N+](CC(=O)N3CCC[C@H]3C(=O)N[C@H](C(=O)OCc3ccccc3)[C@@H](C)CC)(C1)C2 | 300 nM | 
12 | 1.7 | CCC1=C[C@@H]2C[C@](C(=O)OC)(c3cc4c(cc3OC)N(C)[C@H]3[C@@](O)(C(=O)OC)[C@H](OC(C)=O)[C@]5(CC)C=CCN6CC[C@]43[C@@H]65)c3[nH]c4ccccc4c3CC[N+](CC(=O)N3CCC[C@H]3C(=O)N[C@H](C(=O)O)[C@@H](C)CC)(C1)C2 | 700 nM | 
13 | 0.9 | CCC1=C[C@@H]2C[C@](C(=O)OC)(c3cc4c(cc3OC)N(C)[C@H]3[C@@](O)(C(=O)OC)[C@H](OC(C)=O)[C@]5(CC)C=CCN6CC[C@]43[C@@H]65)c3[nH]c4ccccc4c3CC[N+](CC(=O)N3CCC[C@H]3C(=O)OC)(C1)C2 | 80 nM | 
14 | 19.4 | CCC1=C[C@@H]2C[C@](C(=O)OC)(c3cc4c(cc3OC)N(C)[C@H]3[C@@](O)(C(=O)OC)[C@H](OC(C)=O)[C@]5(CC)C=CCN6CC[C@]43[C@@H]65)c3[nH]c4ccccc4c3C[N+](CC(=O)N3CCC[C@H]3C(=O)N[C@H](C(=O)N[C@@H](CC(=O)O)C(=O)O)[C@@H](C)CC)(C1)C2 | 400 nM | 
15 | 9.4 | CCC1=C[C@@H]2C[C@](C(=O)OC)(c3cc4c(cc3OC)N(C)[C@H]3[C@@](O)(C(=O)OC)[C@H](OC(C)=O)[C@]5(CC)C=CCN6CC[C@]43[C@@H]65)c3[nH]c4ccccc4c3C[N+](CC(=O)N3CCC[C@H]3C(=O)N[C@H](C(=O)O)[C@@H](C)CC)(C1)C2 | 90 nM | 
